Screening results (PubChem BioAssay)
M18AAP inhibitor = blocks P. falciparum M18 aspartyl aminopeptidase; recombinant PfM18AAP, H-Glu-NHMec fluorogenic cleavage; actives 1.2% (n = 290,000); inhibition, % at 7.35 µM;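 active = inhibition above the campaign mean inhibition over all tested compounds plus 3 SD, cut at about 28% in these data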;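 note: 0% = plate median of test compound wells and 100% = 2 mM ZnCl2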
core dimer inh = HCV core protein dimerization inhibition. TR-FRET GST/Flag-core106 dimerization, 1536-well. inhibition, % at 5 µM. actives 0.33% (n = 300,000). AID 1899;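 active = inhibition above the mean of all tested compounds plus 3 SD, set per screening campaign, cut at about 45% in these data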
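System: GST-tagged and Flag-tagged HCV core protein residues 1-106 / Input: core106 proteins, GST 13.5 nM and Flag 17 nM / Buffer or medium: KF-containing HEPES buffer, pH 7.45, DTT, CHAPS, BSA / Probe or stimulus: Eu-anti-GST and XL665-anti-Flag labelled anti-tag antibodies / Schedule: 4 h, 22.5 °C incubation / Technique: TR-FRET 671 and 617 nm emission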
HCV NS3 hel inh = blocks Hepatitis C virus NS3 helicase unwinding; actives 0.56% (n = 290,000); NS3 helicase DNA unwinding, Cy5 molecular beacon fluorescence; AID 1800; inhibition, % at 10.9 µM;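 active = inhibition above the mean of all tested compounds plus 3 SD, set per campaign, cut at about 35% in these data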;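 note: 0% = DMSO wells and 100% = thioflavine S control wells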
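Test system: hepatitis C virus NS3 helicase domain fragment enzyme. Also added: annealed dual-labelled DNA beacon duplex, ATP-started. Timing: 60 min unwinding reaction at 25 °C after ATP addition. Technique: Cy5 fluorescence. Measure: % inhibition of unwinding.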
ZTA counter = counter-screen for EBNA-1 inhibitors: inhibitors of Epstein-Barr virus ZTA | P03206 | ZTA-DNA binding, fluorescence polarization | inhibition, % at 11 µM | actives 0.15% (n = 320,000) | AID 2234; in the data active = inhibition above about 33%
Target sequence (P03206 whole entry, looked up): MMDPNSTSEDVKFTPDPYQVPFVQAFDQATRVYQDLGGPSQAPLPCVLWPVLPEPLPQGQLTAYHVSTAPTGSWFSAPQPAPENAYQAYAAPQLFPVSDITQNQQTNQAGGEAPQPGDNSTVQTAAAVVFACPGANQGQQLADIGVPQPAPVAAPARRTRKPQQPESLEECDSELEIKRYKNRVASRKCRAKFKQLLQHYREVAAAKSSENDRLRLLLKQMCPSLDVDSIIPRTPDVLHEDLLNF
EBNA-1 inh = blocks EBNA-1 binding to DNA; inhibition, % at 14.8 µM; AID 1950; actives 0.34% (n = 300,000); EBNA-1 DNA binding, fluorescence polarization; in the data active = inhibition above about 28%
ALR inh = human ALR oxidase inhibition via reduced H2O2. purified ALR, DTT oxidation, H2O2 HRP-luminol luminescence. inhibition, % (concentration not given with the values). actives 3.8% (n = 290,000). AID 485317;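 active = mean replicate inhibition above about 79%, with every replicate also reaching it, limit read from the data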
Target sequence (P55789 whole entry, looked up): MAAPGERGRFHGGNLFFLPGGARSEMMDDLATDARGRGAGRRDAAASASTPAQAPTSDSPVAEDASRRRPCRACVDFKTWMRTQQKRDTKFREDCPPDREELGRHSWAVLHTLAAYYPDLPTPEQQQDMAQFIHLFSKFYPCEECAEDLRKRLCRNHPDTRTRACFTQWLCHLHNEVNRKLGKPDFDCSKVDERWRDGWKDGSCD
Starred values were filed as active, the others as inactive; . = not tested or not shown. In the library only some 5.2% were active in any assay of this set; here they are far more common.

SMILES	M18AAP inhibitor	core dimer inh	HCV NS3 hel inh	ZTA counter	EBNA-1 inh	ALR inh
O=c1[nH]c(=O)n(Cc2ccco2)c(O)c1/C=N/N1CCCCCC1	9	4	15	-1	5	-2
CC(=O)c1ccc2c(c1)C1C(Cl)C(Sc3ccccc3[N+](=O)[O-])CC1C(c1ccccc1[N+](=O)[O-])N2 (stereo not drawn)	19	54*	18	10	4	-22
Cc1ccc(N2C(=O)NC(=O)/C(=C\c3cc(C)n(-c4ccc(C(=O)O)cc4)c3C)C2=O)cc1	15	17	26	12	11	97*
NC(N)=N/N=C/c1ccc(N(c2ccccc2)c2ccccc2)cc1	7	-18	-51	13	-4	94*
COC1=CCC2([N+](=O)[O-])CN(C)CC1([N+](=O)[O-])C2 (stereo not drawn)	1	-7	-1	0	0	-5
CC(=NCc1ccco1)c1c(O)n(-c2ccc(C)cc2)c(=O)[nH]c1=O	2	2	6	-1	12	-4
Cc1nn(CC(=O)N2CCC3(CC2)OCCO3)c(=O)c2cc3ccccc3n12	-6	6	7	-1	-1	.
N#CC1=C(N)Oc2c(c(=O)sc3ccccc23)C1c1ccncc1 (stereo not drawn)	3	2	-1	2	-7	95*
C=CCN1C(=O)/C(=C/c2ccc3c(c2)CCCN3CCC)C(=O)NC1=S	5	14	6	-5	-4	99*
CN1c2ccc([N+](=O)[O-])cc2CC2(C(=O)NC(=O)N(c3ccc(Br)cc3)C2=O)C1c1ccccc1 (stereo not drawn)	14	16	6	-6	-6	-2
Cc1cc(/C=C2\C(=O)NC(=O)N(Cc3ccco3)C2=O)c(C)n1-c1ccc(O)cc1	22	47*	17	3	3	5
O=C(O)C1Cc2ccccc2N2CCCC12 (stereo not drawn)	22	-6	-16	15	1	92*
O=C1NC(=S)N(c2ccc(F)cc2)C(=O)/C1=C/c1ccco1	7	77*	35	25	78*	93*
Cc1cc(/C=C2\C(=O)NC(=O)N(c3ccc(F)cc3)C2=O)c(C)n1-c1ccc(C(=O)O)cc1	8	3	15	-8	-6	98*
O=C1NC(=S)N(C2CC2)C(=O)/C1=C/c1ccc2c(c1)CCN2CCCCl	12	35	36	8	-5	98*
CCOC(=O)c1ccccc1NC(=O)c1c(O)[nH]c(=O)[nH]c1=O	.	-1	.	8	-1	14
O=C1C(=O)c2cccc3cccc1c23	4	-11	17	-12	-10	-2
CCCCn1c(O)c(C(C)=NC(Cc2c[nH]c3ccccc23)C(=O)OC)c(=O)[nH]c1=O (stereo not drawn)	6	-3	7	3	-1	-5
O=C1CC(=O)N(c2ccccc2)C(=O)N1c1ccccc1	4	-1	-6	-6	-3	4
COc1ccc([C@@H](O)[C@@H](N)c2ccccc2)cc1	.	0	.	5	8	-12
CN1C(=O)/C(=C\c2ccc(N3CCCCCC3)cc2)C(=O)NC1=S	-4	-6	-2	-12	-7	-12
Cc1cccc(N/N=C/c2c(O)[nH]c(=S)[nH]c2=O)c1	.	-11	.	-4	3	100*
O=C(CCc1ccccc1)N1C[C@H]2C[C@@H](C1)c1cccc(=O)n1C2	2	-1	-14	-3	3	-8
N[C@@H]1CCCC[C@H]1N.O=C(O)C(=O)O.[Pt]	.	0	.	-5	3	47
Cc1cccc(N2C(=O)/C(=C/c3ccc(CN(CCC#N)S(C)(=O)=O)o3)C(=O)NC2=S)c1	15	18	19	8	0	18
SMILES	M18AAP inhibitor	core dimer inh	HCV NS3 hel inh	ZTA counter	EBNA-1 inh	ALR inh
CCCOP(=O)(OCCC)C(NC(=O)c1ccccc1)=C(Cl)Cl	-2	-6	3	-11	-2	0
Cc1ccc(/C=C2\C(=O)NC(=O)N(CCc3ccc(F)cc3)C2=O)s1	4	5	5	9	2	96*
COc1ccc(N/N=C/c2c(O)n(-c3ccc(C)c(C)c3)c(=O)[nH]c2=O)cc1	4	-39	11	4	3	99*
COc1cc2c(cc1O)CC1c3c(cc(O)c(OC)c3-2)CCN1C (stereo not drawn)	18	0	8	-7	-1	99*
Cn1c(=O)c2c(nc(N/N=C/c3c(O)n(C4CCCCC4)c(=S)[nH]c3=O)n2C)n(C)c1=O	12	0	26	11	5	14
C=CCN(CC#CCOc1ccccc1OC)CC=C	-2	-1	-5	8	-2	-4
CCCCCCCCn1sccc1=O	.	.	.	12	.	23
COc1ccc(NC(=O)C2C3CCC(O3)C2C(=O)O)c(OC)c1 (stereo not drawn)	2	-9	-2	11	-5	8
Oc1ccc(C[C@H]2NCCc3cc(O)c(O)cc32)cc1O	82*	.	3	.	.	99*
O=C(c1ccccc1)C(CN1CCCC1)c1ccccc1 (stereo not drawn)	0	-3	1	13	4	97*
Cc1cc(/C=C2/C(=O)NC(=O)N(c3ccccc3)C2=O)c(C)n1-c1ccc(F)cc1	5	11	10	10	8	8
CN1C(=O)C(Cc2ccsc2)C(=O)N(C)C1=O	-1	-4	-3	8	-3	0
Cc1cc(N2CCCCC2)ccc1C=C1C(=O)N(C)C(=S)N(C)C1=O	7	1	10	-26	-9	90*
CCOP(=O)(OCC)C(O)c1ccc(N(C)C)cc1 (stereo not drawn)	1	-9	-7	-5	8	86*
Cc1cccc(N2C(=O)NC(=O)/C(=C/c3ccc([N+](=O)[O-])o3)C2=O)c1	11	1	33	37*	18	-59
CC(C)(CN)CC(=O)O	-4	-6	-5	-2	-5	-1
Cc1ccc(-c2nc(CS(=O)CC(=O)N3CCC4(CC3)OCCO4)c(C)o2)cc1 (stereo not drawn)	2	-2	-13	-8	-12	99*
Cc1ccc(O)c(C)c1	.	.	.	-2	.	-5
Cc1ccc(/C=C2/C(=O)NC(=O)N(CCc3ccc(F)cc3)C2=O)s1	-1	-3	15	-3	-6	29
CCCN1CCc2cccc3c2[C@H]1Cc1ccc(O)c(O)c1-3	.	-3	.	-12	-8	99*
CCn1nc(-c2ccccc2)nc2c(=O)n(C)c(=O)nc1-2	7	48*	-3	74*	-2	-71
CC(=O)c1ccc2c(c1)C1C(Cl)C(Sc3ccccc3[N+](=O)[O-])CC1C(c1ccccc1)N2 (stereo not drawn)	17	66*	9	4	-5	-1
O=C(Cc1ccccc1)Oc1cccc(-n2cnnn2)c1	24	2	-12	-7	-1	98*
O=C(Cn1cc(C=C2C(=O)NC(=O)NC2=O)c2ccccc21)NCC1CCCO1 (stereo not drawn)	32*	5	1	12	1	.
